Assay results published in the EternaBench riboswitch data.

System: MS2 coat protein
Test: apparent Kd, MS2 coat protein; higher = weaker binding; RNA-MaP array; FMN 200 µM where present
Summary of the method: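 The titrant was SNAP-549-labelled MS2 coat protein, run from 0.7 or 1.5 nM in doubling steps to 3 µM. It was applied to designs transcribed by stalled E. coli RNA polymerase on Illumina sequencing-chip clusters, without ligand first and then with constant ligand, in 100 mM Tris-HCl pH 7.5, 80 mM KCl, 4 mM MgCl2, BSA, DTT, yeast tRNA and Tween-20. The apparent Kd is the median of filtered per-cluster binding-curve fits, with green signal normalised to red-channel RNA signal and control-cluster median Fmax.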

[1] = designed as: OFF switch for flavin mononucleotide, no ligand
[2] = ligand present: flavin mononucleotide, designed as: OFF switch for flavin mononucleotide
[3] = designed as: ON switch for flavin mononucleotide, no ligand
[4] = ligand present: flavin mononucleotide, designed as: ON switch for flavin mononucleotide

Sequence	apparent Kd [1] [nM]	apparent Kd [2] [nM]	apparent Kd [3] [nM]	apparent Kd [4] [nM]
GGUGCGUAUGUGAGGAUAUGCUGGUCCUUGGAUCGGCAGAAGGCACAUGAGGAUCACCCAUGUGGUGUCGUACU	300	25.5	–	–
GCUGCAUAGGCAGGAUAUGCAACAAUUAGAAUAAAAUAUAACUAAUUGACAUGAGGAUCACCCAUGUAGAAGGGCCUGUGCAGU	21.1	19.6	–	–
GAUCGACCUGAGAAGGCACAUGAGGAUCACCCAUGUUGAACCAUACAUGCCACAAAGUGGCAAUGUGAGGAUAUCAGGUCGAUC	6.54	12.1	–	–
AGUGCGAUGGGAGGAUAUCAUGGUCUAAUUAAUAAAAGGAUCACAUGAGGAUCACCCAUGUGUCAUGAGAAGGCCCUCGAGACC	–	–	74.2	11.2
UCCUAGCUAGGAUAUACCCAGGGUUUGUUCUCUAACAAAACACAUGAGGAUCACCCAUGUAGAAGGAGCCGGGA	76.9	70.8	–	–
GUGUGCAGAGGAUAUACAGAGGAAAAGAAAAGAGAAGGGAGACAUGAGGAUCACCCAUGUAGAAGGCUGAGUGU	64.4	91.8	–	–
UAUUUGCAAGGAUAUGAUUUAAGUAACAUGAGGAUCACCCAUGUUUAUCCGUUGUUAUGUUCAGAAGGUGCGUGAU	50.8	72.4	–	–
UUAAUUAAAGUGAGGAUAUCUAGAGCCUCGGCUCUAGAGAAGGCACAUGAGGAUCACCCAUGUCUCAAUUAAUU	15.7	26.8	–	–
CUUGGGUGGCUGGAGGAUAUUCGAGUGGUAACAUGAGGAUCACCCAUGUGUCGCGCGGUACACGAGGAGAAGGCUGGCGGCCGGC	–	–	146	54.6
GUCAGCUCGUGAGGAUAUAUAUUAACAUGAGGAUCACCCAUGUAAGAUCAGCUUCGGCAGUUAAUAUAGAAGGCACGAGCUGAC	168	188	–	–
UUGUUAUAUGUAGGAUAUGCGUAUUAUUAUUAGGCAGAAGGACAUGAGGAUCACCCAUGUAUGUUGUUGUUAUAUAUUAUAUAU	28.4	29.6	–	–
AUCAGCUCGGCAGGAUAUACGUCACUGCGUCAGCAGUGUGGUAAGAUCACAUGAGGAUCACCCAUGUAGAAGGGACGAGCUGAU	11.4	74.5	–	–
AGUGUCAUCGAGAAGGCCUCAACAUGAGGAUCACCCAUGUUGCAAAAUGGGAGGAUAUCGCGCGCAAAACUACGUUUCGUAGCA	–	–	30.5	11.4
CACAUUUUAACAGGAUAUGUAUGGUUGCUUAUUAUUGCAUAUUCAAUUAUUACAGAAGGGUUAUACAUGAGGAUCACCCAUGUG	–	–	21	15.5
GCAGGAUAAGUGAGGAUAUACCUCUGGAUACAGAGGUAGAAGGCACAUGAGGAUCACCCAUGUCUAUCACCUGC	16	41.3	–	–
GUGCCUUGGGAGAAGGCAGCAUGCAAAGCAUUCUGAGGAUAUUCAUACCGGAAACGGACAUGAGGAUCACCCAUGUGGCACAAA	–	–	1470	72.1
AAGUGUGCCUAGGAUAUGUUCGGCCAAGGUCAUACAGAAGGAGGCACAUGAGGAUCACCCAUGUAGUGUCCAAC	118	29.4	–	–
AAAACAUGAGGAUCACCCAUGUAAAGAUCAAUUAAAAUGAGUGAGGAUAUACUAAAUUAUUUAUAGUAGAAGGCACUGGGUACA	–	–	25	26.3
AUACUCAUGUAAGGAUAUGCAGCCGAAACGGCUGCAGAAGGUACUAAAAUACAUGAGGAUCACCCAUGUCUUUUUAAUUUAGAC	–	–	258	255
GUCAUCACAUGAGGAUAUGCUCGGGUUUCCCGAGCAGAAGGCAUGGCAUACAUGAGGAUCACCCAUGUUGACAUUAAGAUUGUA	–	–	10.3	6.73
UAGAUGGGAGGAUAUACGUAGAUGCGGAUUCGUGUGGUGCUACAUGAGGAUCACCCAUGUAGAAGGCCCGUCUU	17.1	72.2	–	–
UUGUGGGAGCAGGAUAUCUUAGUUUGGUUGUGUGGAGAAGGGCUGACAUGAGGAUCACCCAUGUGGUCCUAGAU	24.1	29.5	–	–
UGUUGUAUUACAGGAUAUCUAGUAGUUUUAUUUAGAGAAGGGUAUUCACAUGAGGAUCACCCAUGUAUAUACGAGGAAGUUGUG	–	–	38.9	40
UUACAUACAAAGGUACAUGAGGAUCACCCAUGUUUGUUGGGAAGAAGGGUAACAAUACUACACAUACAGGAUAUUUCACAAAUA	–	–	48	31.3
UUAAUUAACAAGAAGGCUAACAUGAGGAUCACCCAUGUUGUACAUGGAUAUAGAGGAUAUUGCUAAUAAUUAUUUAUCAUAAUU	25.6	19	–	–
CCAUGGAGUGUGAGGAUAUGCUGGUCCUUGGAUCAGCAGAAGGCACAUGAGGAUCACCCAUGUGAAUACCGUGG	36.2	196	–	–
GUGGACUACGUAGGAUAUGUAGGAUAUUCCUACAUGAGGAUCACCCAUGUUAGCAUGGAAGAAGGACAGAAGGACGUGGUCCAG	–	–	1130	16
CCGAGAAGGACAGGAUAUGGACAUGAGGAUCACCCAUGUACAUGGGAAUAUAUACUGAAUUUUUACUAGAAGGGUUACAUAAAU	19.3	14.9	–	–

Sequence	apparent Kd [1] [nM]	apparent Kd [2] [nM]	apparent Kd [3] [nM]	apparent Kd [4] [nM]
UCGCUGCGAGGAUAUACGUUUGCGCGUUUUCGUUUGCGCGUACAUGAGGAUCACCCAUGUAGAAGGCGCGCUGC	15.4	15.5	–	–
ACAGUCACAAUAACUUGUGGGCGUGAGGAUAUAUAUGGCUCGGAGCGGACAUGAGGAUCACCCAUGUAGAAGGCACGAACUAAU	6.1	8.54	–	–
GAACUGAGGCAAAGCUUUAGUCGUACAUGAGGAUCACCCAUGUAGGAUAUGGUAGGCUUUGCUUACCAGAAGGACAGAGUGAUC	102	139	–	–
UUAUUUAUGUAAGGAUAUCGAUGAUAUACGCAUCCGACAUGAGGAUCACCCAUGUUUUAUUUUGUCGAGAAGGUACAUUGUCGG	–	–	57.8	57.1
GUACAACAUGAGGAUCACCCAUGUAUAUAUAUACGAGGAUAUGCAUGUACGAAAGUAUAUGCAGAAGGCGUUGUAC	–	–	127	30.2
CCGUAGAUGGGACAGGAUAUGACUGUCGUCACAUGAGGAUCACCCAUGUCCCGGCAAUGCCACCGUUAGAAGGGUCCCGUCUCGG	–	–	14.4	15
UGGUACUAGGGAGGAUAUGGGAAGAUACAUGAGGAUCACCCAUGUUUAAGAAUGCCGACAGGCAACUAGAAGGCCCUAGUACCU	–	–	414	20.2
AGCUACGUUUCGUAGCAGCUAGGUGAGGAUAUCCUUAUACAUGAGGAUCACCCAUGUUAGCCAUGGGAGAAGGCGCCUAGAAAG	–	–	328	24.8
GUAGCAUACGGAGGAUAUUCAUUAAAACAUGAGGAUCACCCAUGUAAAUUGGGAGAAGGCCGUAUGCUACAAGAGCGAAAGCUC	–	–	18.3	5.48
GGAAGACAAAGUCUUCCAAAUCGAACAUGAGGAUCACCCAUGUAGGAUAUGCUACUCAAAGAGUAGCAGAAGGACAUGUGCUUU	40.1	193	–	–
GUUUUUUUUAGUUCAUACUAUUUGAUAGAAGGUGAAAUAUAGACAUGAGGAUCACCCAUGUAAUUCAAGGAUAUGUAGUUACUC	–	–	40.6	32.7
AAUAAGCAAGGAUAUACGACGCAGAGCGUCAGUGGGCGAUGACAUGAGGAUCACCCAUGUAGAAGGUGCACAUC	93.9	208	–	–
CUUUUGUGAGGAUAUCAGUAGUAAAAUAAUAAUAUUACUACUGAGAAGGCACAUGAGGAUCACCCAUGUUCCUC	40.5	267	–	–
AGUUAAUAUCGAGGAUAUCCUCAUAUACAUGAGGAUCACCCAUGUAAACAUGGAGAAGGCGAUAUUAACAGCAUGUUACAUGCA	–	–	377	21.9
GCCUCAUAGUAGAAGGGACUUCGGCUGUUAAGCAUCAUCUCCAUUUCACAUGAGGAUCACCCAUGUCAGGAUAUACUAAGAGGC	10.3	24.9	–	–
AUCAGCUCCUCAGGAUAUACGUCACUGCGUCAGCAGUGUGGUAAGAUCACAUGAGGAUCACCCAUGUAGAAGGGACGAGCUGAU	31.8	140	–	–
UUUAAGUCAGGAUAUCGUUAAUUUAAUUAAUUAUUUUAAUUCGAGAAGGGACAUGAGGAUCACCCAUGUAAUUU	36.8	60.2	–	–
GGAUAGUGAGGAUAUCGAUGUUAGGAGGAUGAGGUAGGAUGCGAGAAGGCACAUGAGGAUCACCCAUGUAUGGU	48.8	38.8	–	–
GGACCGCGCAGAGUUGACGGUCGGCAGGAUAUGACAUGAGGAUCACCCAUGUGAACUCCAUUGGGUCAGAAGGGCCACGACGAA	21.1	77.3	–	–
UCAUGUAUGUAGGAUAUCGAUGUCCUUGGACAUCGAGAAGGACGUACAUGAGGAUCACCCAUGUAACUUGCAUG	25.4	16.8	–	–
CAGCGGGCAGGAUAUGCACCUUGAGACAAAUGUCUGUCCGGACAUGAGGAUCACCCAUGUAGAAGGGCCACGGA	55.4	44.5	–	–
UCAUCAGCGGGCGGAUCGGUUGGACAUGAGGAUCACCCAUGUAGAAGGACCGGUGGAUUCCGGCGGUAGGAUAUACAUUUGGUG	12.9	27.4	–	–
GGUGAAGCAGGAUAUGUGCCAAUAUACAUGAGGAUCACCCAUGUCAUGUAGGAACUGCGUAUAGAAGGGCUUCACC	37.6	63.5	–	–
AUAUUAAUAGUAAGGAUAUGCGUGUAUGUAGUUAUGCAGAAGGUACAUGAGGAUCACCCAUGUAUUAAUGUGUA	14.2	15.4	–	–
UAUAUACAUGAGGAUCACCCAUGUAAGGAUAUGCUUUAUUAUUAUUAUUAUUAUUAUUGCAGAAGGUACAAUAU	32	29.8	–	–
GGGAAACAUGAGGAUCACCCAUGUCAGGAUAUGAUACUAUGUACUUCGGUACAUAGUAUCAGAAGGGACAUCAU	73.8	204	–	–
AGCAUUGCUUAGAAGGGAAAUUUAUAAUUUAAUUCAGGAUAUAGAUACAGUACAACAUGAGGACAUGAGGAUCACCCAUGUAUA	–	–	25.8	19.3
